Assay results from ChEMBL document CHEMBL1143407, “In vivo efficacy and pharmacokinetics of voriconazole in an animal model of dermatophytosis” (Antimicrob Agents Chemother, 2007).
In brackets after ≈: the same amount, converted by molar mass.

Experiments:
Microsporum audouinii = experiment: Antimicrobial activity against Microsporum audouinii; assay type: functional
[1] = Cmax in guinea pig interstitial fluid at 20 mg/kg/day, po after 3 hrs; assay type: ADME, organism-based, Cavia porcellus; parameters: dose 20 mg/kg/day, route oral
How it was run: (§1)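 Day 14: the first three treated guinea pigs, infected and dosed as above, were studied under anesthesia. Dermal microdialysis catheters were placed in normal and inoculated skin and perfused with isotonic NaCl at 1 μl/min. Probes were calibrated beforehand by retrodialysis (5 and 10 μg/ml). Dialysates were collected every 30 min for 3 h after the twelfth 20 mg/kg oral dose. Unbound level = 100 × C_dialysate/RR, by isocratic RP-18 HPLC.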

Nannizzia nana = experiment: Antimicrobial activity against Microsporum nanum; assay type: functional
Microsporum canis [2] = experiment: Antifungal activity against Microsporum canis infected in guinea pig dermatophytosis model assessed as colony count per specimen at 20 mg/kg/day, po administered 12 days measured after 17 days; assay type: functional
How it was run: (§2)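 Female guinea pigs (418 to 482 g) were inoculated on shaved skin with M. canis clinical-isolate microconidia at about 8 × 10⁵ conidia/ml. Oral solution was given by gavage at 20 mg/kg/day on days 3 to 14; controls were untreated (n = 8 per group). Skin scrapings were cultured on SAB with cycloheximide/chloramphenicol for 28 days and CFU per specimen counted. Groups were compared by Wilcoxon two-sample test.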

Paraphyton cookei = experiment: Antimicrobial activity against Microsporum cookei; assay type: functional
[3] = Drug level in guinea pig whole blood at 20 mg/kg/day, po after 3 hrs; assay type: ADME, organism-based, Cavia porcellus; parameters: route oral; settings: read-out: Drug uptake
How it was run: (§3)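 Day 14: three infected guinea pigs received the twelfth 20 mg/kg oral gavage dose. Whole blood was drawn from the eye vein hourly from 1 h. 3-mm full-thickness punch biopsies were taken hourly from the lesion margin over 3 h. Blood was precipitated with acetonitrile. Biopsies were extracted 6 h in acetonitrile-ammonium phosphate with freeze-thaw cycles. Total drug was measured by isocratic RP-18 HPLC (LLOQ 0.2 μg/ml).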

[4] = Cmax in guinea pig whole blood at 20 mg/kg/day, po after 3 hrs; assay type: ADME, organism-based, Cavia porcellus; parameters: dose 20 mg/kg/day, route oral; how it was run: as §3
[5] = Cmax in guinea pig skin at 20 mg/kg/day, po after 3 hrs; assay type: ADME, organism-based, Cavia porcellus, Zone of skin; parameters: dose 20 mg/kg/day, route oral; how it was run: as §3
[6] = Cmax in guinea pig skin biopsy specimen at 20 mg/kg/day, po after 3 hrs; assay type: ADME, organism-based, Cavia porcellus, Zone of skin; parameters: dose 20 mg/kg/day, route oral; how it was run: as §3
[7] = Cmin in guinea pig skin biopsy specimen at 20 mg/kg/day, po after 3 hrs; assay type: ADME, organism-based, Cavia porcellus, Zone of skin; parameters: route oral; settings: read-out: Cmin; how it was run: as §3
Nannizzia gypsea = experiment: Antimicrobial activity against Microsporum gypseum; assay type: functional
[8] = Drug level in guinea pig interstitial fluid at 20 mg/kg/day, po after 3 hrs; assay type: ADME, organism-based, Cavia porcellus; parameters: route oral; settings: read-out: Drug uptake; how it was run: as §1
Microsporum distortum = experiment: Antimicrobial activity against Microsporum distortum; assay type: functional
Microsporum canis [9] = experiment: Antifungal activity against Microsporum canis infected in guinea pig dermatophytosis model assessed as colony count per specimen at 20 mg/kg/day, po after 7 days; assay type: functional; how it was run: as §2
Microsporum canis [10] = experiment: Antimicrobial activity against Microsporum canis; assay type: functional
How it was run: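 MIC was determined by CLSI M38-A broth dilution, modified to use 10⁵ CFU/ml inoculum and 10 days incubation at 25°C. The organism was a clinical M. canis isolate, tested in triplicate.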

[11] = Drug level in guinea pig skin biopsy specimen at 20 mg/kg/day, po after 3 hrs; assay type: ADME, organism-based, Cavia porcellus, Zone of skin; parameters: route oral; settings: read-out: Drug uptake; how it was run: as §3
[12] = Cmin in guinea pig whole blood at 20 mg/kg/day, po after 3 hrs; assay type: ADME, organism-based, Cavia porcellus; parameters: route oral; settings: read-out: Cmin; how it was run: as §3
Microsporum canis [13] = experiment: Antifungal activity against Microsporum canis infected in guinea pig dermatophytosis model assessed as colony count per specimen at 20 mg/kg/day, po after 3 days; assay type: functional; how it was run: as §2
Microsporum canis [14] = experiment: Antifungal activity against Microsporum canis infected in guinea pig dermatophytosis model assessed as colony count per specimen at 20 mg/kg/day, po administered 12 days measured after 14 days; assay type: functional; how it was run: as §2

`C[C@@H](c1ncncc1F)[C@](O)(Cn1cncn1)c1ccc(F)cc1F` [VORICONAZOLE] gave an MIC (Microsporum audouinii) of 0.01 µg/mL (≈ 0.0286 µM), a Cmax [1] of 2000 ng/mL and an MIC (Nannizzia nana) of 0.01 µg/mL (≈ 0.0286 µM). For the same compound, the Activity (Microsporum canis [2]) was 0.2, the MIC (Paraphyton cookei) was 0.01 µg/mL (≈ 0.0286 µM) and the concentration at 3 h [3] was 6300 ng/mL. For the same compound, the Cmax [4] was 7700 ng/mL, the Cmax [5] was 28100 ng/g and the Cmax [6] was 35900 ng/g. For the same compound, the concentration at 3 h [7] was 9100 ng/g, the MIC (Nannizzia gypsea) was 0.01 µg/mL (≈ 0.0286 µM) and the concentration at 3 h [8] was 1400 ng/mL. For the same compound, the MIC (Microsporum distortum) was 0.01 µg/mL (≈ 0.0286 µM), the Activity (Microsporum canis [9]) was 4.1 and the MIC (Microsporum canis [10]) was 0.25 µg/mL (≈ 0.716 µM). The concentration at 3 h [11] was 18300 ng/g, the concentration at 3 h [12] was 4000 ng/mL and the Activity (Microsporum canis [13]) was 6.4. For the same compound, the Activity (Microsporum canis [14]) was 0.3.
